Results as given in ChEMBL document CHEMBL4014276, “Diphenylurea derivatives for combating methicillin- and vancomycin-resistant Staphylococcus aureus” (Eur J Med Chem, 2017).
In brackets after ≈: the same amount, converted by molar mass. Activity calls are given as the source filed them. The calls are words filed in the database; no cut-off is given here.

Legend:
Staphylococcus aureus [1] = experiment: Antibacterial activity against methicillin-resistant Staphylococcus aureus USA400 NRS123 clinical isolate after 20 hrs by broth microdilution method; format: functional; conditions: USA400 NRS123, 20 h
How it was run: (§1)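 CLSI broth microdilution in cation-adjusted Mueller Hinton broth; compounds serially diluted, triplicate samples; 37 °C, 20 h. MIC read visually as lowest concentration with no visible growth; mean of triplicate determinations reported.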

Staphylococcus aureus [2] = experiment: Antibacterial activity against methicillin-resistant Staphylococcus aureus USA300 NRS384 clinical isolate preincubated followed by bacterial subculturing for 2 weeks; format: functional
Staphylococcus aureus [3] = experiment: Antibacterial activity against methicillin-resistant Staphylococcus aureus USA200 NRS383 clinical isolate preincubated followed by bacterial subculturing for 2 weeks; format: functional
Staphylococcus aureus [4] = experiment: Bactericidal activity against methicillin-resistant Staphylococcus aureus USA200 NRS383 clinical isolate after 18 hrs by broth microdilution method; format: functional; conditions: USA200 NRS383, 18 h
How it was run: (§2)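 From MIC wells without visible growth, 5 uL spotted onto Tryptic soy agar, incubated 37 °C for at least 18 h; MBC taken as lowest concentration giving 99.9% growth inhibition.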

Staphylococcus aureus [5] = experiment: Antibacterial activity against vancomycin-resistant Staphylococcus aureus VRSA10 after 20 hrs by broth microdilution method; format: functional; conditions: VRSA10, 20 h; how it was run: as §1
Staphylococcus aureus [6] = experiment: Antibacterial activity against methicillin-resistant Staphylococcus aureus USA400 NRS123 clinical isolate preincubated followed by bacterial subculturing for 2 weeks; format: functional
Staphylococcus aureus [7] = experiment: Antibacterial activity against methicillin-resistant Staphylococcus aureus USA200 NRS383 clinical isolate after 20 hrs by broth microdilution method; format: functional; conditions: USA200 NRS383, 20 h; how it was run: as §1
Staphylococcus aureus [8] = experiment: Bactericidal activity against Staphylococcus aureus RN4220 NRS107 clinical isolate after 18 hrs by broth microdilution method; format: functional; conditions: RN4220 NRS107, 18 h; how it was run: as §2
Staphylococcus aureus [9] = experiment: Antibacterial activity against methicillin-resistant Staphylococcus aureus USA300 NRS384 clinical isolate after 20 hrs by broth microdilution method; format: functional; conditions: USA300 NRS384, 20 h; how it was run: as §1
Staphylococcus aureus [10] = experiment: Bactericidal activity against vancomycin-resistant Staphylococcus aureus VRSA4 after 18 hrs by broth microdilution method; format: functional; conditions: VRSA4, 18 h; how it was run: as §2
Staphylococcus aureus [11] = experiment: Bactericidal activity against methicillin-resistant Staphylococcus aureus USA100 NRS382 clinical isolate after 18 hrs by broth microdilution method; format: functional; conditions: USA100 NRS382, 18 h; how it was run: as §2
Staphylococcus aureus [12] = experiment: Antibacterial activity against Staphylococcus aureus RN4220 NRS107 clinical isolate after 20 hrs by broth microdilution method; format: functional; conditions: RN4220 NRS107, 20 h; how it was run: as §1
Staphylococcus aureus [13] = experiment: Antibacterial activity against methicillin-resistant Staphylococcus aureus USA100 NRS382 clinical isolate preincubated followed by bacterial subculturing for 2 weeks; format: functional
Staphylococcus aureus [14] = experiment: Bactericidal activity against methicillin-resistant Staphylococcus aureus USA300 NRS384 clinical isolate after 18 hrs by broth microdilution method; format: functional; conditions: USA300 NRS384, 18 h; how it was run: as §2
Staphylococcus aureus [15] = experiment: Antibacterial activity against vancomycin-resistant Staphylococcus aureus VRSA4 after 20 hrs by broth microdilution method; format: functional; conditions: VRSA4, 20 h; how it was run: as §1
Staphylococcus aureus [16] = experiment: Antibacterial activity against methicillin-resistant Staphylococcus aureus USA100 NRS382 clinical isolate after 20 hrs by broth microdilution method; format: functional; conditions: USA100 NRS382, 20 h; how it was run: as §1
Staphylococcus aureus [17] = experiment: Bactericidal activity against vancomycin-resistant Staphylococcus aureus VRSA10 after 18 hrs by broth microdilution method; format: functional; conditions: VRSA10, 18 h; how it was run: as §2
Staphylococcus aureus [18] = experiment: Bactericidal activity against methicillin-resistant Staphylococcus aureus USA400 NRS123 clinical isolate after 18 hrs by broth microdilution method; format: functional; conditions: USA400 NRS123, 18 h; how it was run: as §2
[19] = Intrinsic clearance in human liver microsomes in presence of NADPH by LC-MS/MS method; format: ADME, microsome; conditions: read-out: CLH
[20] = Half life in human liver microsomes in presence of NADPH by LC-MS/MS method; format: ADME, microsome
Staphylococcus aureus [21] = experiment: Bactericidal activity against methicillin-resistant Staphylococcus aureus USA400 assessed as time required to reduce log10CFU of bacterial load at 4 times MIC by time kill assay; format: functional

Structure (SMILES)	MIC (Staphylococcus aureus [1])	Activity (Staphylococcus aureus [2])	Activity (Staphylococcus aureus [3])	MBC (Staphylococcus aureus [4])	MIC (Staphylococcus aureus [5])	Activity (Staphylococcus aureus [6])	MIC (Staphylococcus aureus [7])	MBC (Staphylococcus aureus [8])	MIC (Staphylococcus aureus [9])	MBC (Staphylococcus aureus [10])	MBC (Staphylococcus aureus [11])	MIC (Staphylococcus aureus [12])	Activity (Staphylococcus aureus [13])	MBC (Staphylococcus aureus [14])	MIC (Staphylococcus aureus [15])	MIC (Staphylococcus aureus [16])	MBC (Staphylococcus aureus [17])	MBC (Staphylococcus aureus [18])	other results
C/C(=N\NC(=N)N)c1ccc(NC(=O)c2cc(-c3ccccc3)n(C)n2)cc1	> 32 mg/L	–	–	–	–	–	–	–	–	–	–	–	–	–	–	–	–	–	–
C/C(=N\NC(=N)N)c1ccc(NC(=O)Nc2ccc(OCC3CCC3)cc2)cc1	16 mg/L (≈ 40.6 µM)	Active	Active	32 mg/L (≈ 81.1 µM)	16 mg/L (≈ 40.6 µM)	Active	16 mg/L (≈ 40.6 µM)	16 mg/L (≈ 40.6 µM)	16 mg/L (≈ 40.6 µM)	16 mg/L (≈ 40.6 µM)	16 mg/L (≈ 40.6 µM)	16 mg/L (≈ 40.6 µM)	Active	16 mg/L (≈ 40.6 µM)	16 mg/L (≈ 40.6 µM)	16 mg/L (≈ 40.6 µM)	32 mg/L (≈ 81.1 µM)	32 mg/L (≈ 81.1 µM)	–
CCCCCCOc1ccc(NC(=O)Nc2ccc(/C(C)=N/NC(=N)N)cc2)cc1	8 mg/L (≈ 19.5 µM)	Active	Active	8 mg/L (≈ 19.5 µM)	8 mg/L (≈ 19.5 µM)	Active	4 mg/L (≈ 9.74 µM)	8 mg/L (≈ 19.5 µM)	8 mg/L (≈ 19.5 µM)	8 mg/L (≈ 19.5 µM)	4 mg/L (≈ 9.74 µM)	8 mg/L (≈ 19.5 µM)	Active	16 mg/L (≈ 39 µM)	8 mg/L (≈ 19.5 µM)	4 mg/L (≈ 9.74 µM)	8 mg/L (≈ 19.5 µM)	16 mg/L (≈ 39 µM)	–
C/C(=N\NC(=N)N)c1ccc(NC(=O)Nc2ccc(OCc3ccccc3)cc2)cc1	8 mg/L (≈ 19.2 µM)	Active	Active	16 mg/L (≈ 38.4 µM)	8 mg/L (≈ 19.2 µM)	Active	8 mg/L (≈ 19.2 µM)	8 mg/L (≈ 19.2 µM)	8 mg/L (≈ 19.2 µM)	8 mg/L (≈ 19.2 µM)	> 128 mg/L	8 mg/L (≈ 19.2 µM)	Active	8 mg/L (≈ 19.2 µM)	8 mg/L (≈ 19.2 µM)	4 mg/L (≈ 9.6 µM)	> 64 mg/L	> 64 mg/L	–
C/C(=N\NC(=N)N)c1ccc(NC(=O)Nc2ccc(I)cc2)cc1	10 mg/L (≈ 22.9 µM)	–	–	–	–	–	–	–	–	–	–	–	–	–	–	–	–	–	–
C/C(=N\NC(=N)N)c1ccc(NC(=O)Nc2ccc(C(C)(C)C)cc2)cc1	–	Active	Active	–	–	Active	–	–	–	–	128 mg/L (≈ 349 µM)	–	Active	–	–	64 mg/L (≈ 175 µM)	–	–	microsomal CLint [19]: 20 µL/min/mg; half-life [20]: 2.9 h
C/C(=N\NC(=N)N)c1ccc(NC(=O)c2cc(C)oc2C)cc1	24 mg/L (≈ 76.6 µM)	–	–	–	–	–	–	–	–	–	–	–	–	–	–	–	–	–	–
CCCCCCCCOc1ccc(NC(=O)Nc2ccc(/C(C)=N/NC(=N)N)cc2)cc1	32 mg/L (≈ 73 µM)	Active	Active	16 mg/L (≈ 36.5 µM)	16 mg/L (≈ 36.5 µM)	Active	16 mg/L (≈ 36.5 µM)	32 mg/L (≈ 73 µM)	16 mg/L (≈ 36.5 µM)	32 mg/L (≈ 73 µM)	32 mg/L (≈ 73 µM)	16 mg/L (≈ 36.5 µM)	Active	16 mg/L (≈ 36.5 µM)	16 mg/L (≈ 36.5 µM)	16 mg/L (≈ 36.5 µM)	32 mg/L (≈ 73 µM)	32 mg/L (≈ 73 µM)	–
C/C(=N\NC(=N)N)c1ccc(NC(=O)Nc2ccc(OCC(C)C)cc2)cc1	8 mg/L (≈ 20.9 µM)	Active	Active	4 mg/L (≈ 10.5 µM)	4 mg/L (≈ 10.5 µM)	Active	4 mg/L (≈ 10.5 µM)	4 mg/L (≈ 10.5 µM)	4 mg/L (≈ 10.5 µM)	8 mg/L (≈ 20.9 µM)	8 mg/L (≈ 20.9 µM)	4 mg/L (≈ 10.5 µM)	Active	8 mg/L (≈ 20.9 µM)	4 mg/L (≈ 10.5 µM)	8 mg/L (≈ 20.9 µM)	8 mg/L (≈ 20.9 µM)	16 mg/L (≈ 41.8 µM)	–
COc1ccc(C(=O)Nc2ccc(/C(C)=N/NC(=N)N)cc2)cc1OC	16 mg/L (≈ 45 µM)	–	–	–	–	–	–	–	–	–	–	–	–	–	–	–	–	–	–
C/C(=N\NC(=N)N)c1ccc(NC(=O)Nc2ccc(OCCCC(C)C)cc2)cc1	4 mg/L (≈ 9.74 µM)	Active	Active	8 mg/L (≈ 19.5 µM)	4 mg/L (≈ 9.74 µM)	Active	4 mg/L (≈ 9.74 µM)	4 mg/L (≈ 9.74 µM)	8 mg/L (≈ 19.5 µM)	4 mg/L (≈ 9.74 µM)	8 mg/L (≈ 19.5 µM)	4 mg/L (≈ 9.74 µM)	Active	8 mg/L (≈ 19.5 µM)	4 mg/L (≈ 9.74 µM)	4 mg/L (≈ 9.74 µM)	4 mg/L (≈ 9.74 µM)	8 mg/L (≈ 19.5 µM)	Time (Staphylococcus aureus [21]): <=4 hr
CCC(CC)COc1ccc(NC(=O)Nc2ccc(/C(C)=N/NC(=N)N)cc2)cc1	–	Active	Active	–	–	Active	–	–	–	–	–	–	Active	–	–	128 mg/L (≈ 312 µM)	–	–	–
C/C(=N\NC(=N)N)c1ccc(NC(=O)Cc2cc(F)cc(F)c2)cc1	16 mg/L (≈ 46.3 µM)	–	–	–	–	–	–	–	–	–	–	–	–	–	–	–	–	–	–
CCCCCCCOc1ccc(NC(=O)Nc2ccc(/C(C)=N/NC(=N)N)cc2)cc1	16 mg/L (≈ 37.7 µM)	Active	Active	8 mg/L (≈ 18.8 µM)	16 mg/L (≈ 37.7 µM)	Active	8 mg/L (≈ 18.8 µM)	8 mg/L (≈ 18.8 µM)	16 mg/L (≈ 37.7 µM)	8 mg/L (≈ 18.8 µM)	16 mg/L (≈ 37.7 µM)	8 mg/L (≈ 18.8 µM)	Active	16 mg/L (≈ 37.7 µM)	8 mg/L (≈ 18.8 µM)	16 mg/L (≈ 37.7 µM)	16 mg/L (≈ 37.7 µM)	16 mg/L (≈ 37.7 µM)	–
